These results are taken from ChEMBL document CHEMBL4513216, “Probing the Open Global Health Chemical Diversity Library for Multistage-Active Starting Points for Next-Generation Antimalarials” (ACS Infect Dis, 2020).

This data set can be described thus: Toxicity liver stage against HepG2, at 10uM. Type of data set: cell-based. Further details: test concentration 10 uM, cell line HepG2-A16-CD81EGFP. The note with it: human, HepG2-A16-CD81EGFP cells; read-out: INHIBITION
The procedure, abridged: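 Uninfected HepG2-A16-CD81EGFP cells, 3 × 10^3 per well, 1536-well, plated on prespotted compound at 10 μM final, parasite-free screening media added to match infected plates; puromycin 10 μM positive, DMSO 0.5% negative; run in parallel with 48 h PbLuc assay at 37 °C, 5% CO2; viability by CellTiter-Glo luminescence, normalized to controls.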
For `COC(=O)[C@@H]1CN(C(=O)c2cscn2)C[C@H]1c1ccc(OC)cc1`, the cytotoxicity at 10 µM is -31.6%.
The value for `O=C(c1ccncc1F)N1CCN(CC2CC2)c2ncccc2C1` was 6.48%.
Then `CCc1ccc(S(=O)(=O)N2CCCC3(CCCN3S(C)(=O)=O)C2)cc1` (centres undefined), with -2.98%.
In the case of `COCC(=O)N1CCN(C(C)c2ncc(-c3ccccc3)o2)CC1` (centres undefined), the cytotoxicity at 10 µM was 5.66%.
Turning to `CNC(=O)[C@@]12CCO[C@@H]1CCN(Cc1ccc3c(c1)OCO3)C2`, the cytotoxicity at 10 µM was determined as 1.75%.
With `Cc1c(C(=O)N2CCCC2c2cnn(C)c2)nnn1-c1ccccc1` (centres undefined), the cytotoxicity at 10 µM was -11.4%.
Consider `Cc1ccc(C2CSCCN2C(=O)c2ccc(C(N)=O)cc2)o1` (centres undefined), for which the cytotoxicity at 10 µM is -2.12%.
In the case of `COc1ccccc1CN1C(=O)O[C@@H]2CN(S(=O)(=O)N(C)C)C[C@@H]21`, the cytotoxicity at 10 µM was determined as 2.54%.
Then `COCCCC1(CO)CCCN(CCc2ccccn2)C1` (centres undefined), with 7.42%; and `Cc1cc(C(=O)O)ccc1NS(=O)(=O)c1c(C)nn(C(C)C)c1C`, with 5.31%.
Then `COCCCN1CC2(CCC1=O)CCN(Cc1cc(C(C)C)no1)CC2`, with -2.1%.
As for `COc1ccc(-c2cc(C3CCN(C(C)=O)CC3)ccn2)cc1`, the cytotoxicity at 10 µM was -5.05%.
For the compound `Cc1cc(NC(=O)CN(CC2CCOC2)C2CC2)no1` (centres undefined), the cytotoxicity at 10 µM stood at 1.65%.
Turning to `CC(C)NC(=O)CS(=O)(=O)Cc1coc(-c2ccc(F)cc2)n1`, the cytotoxicity at 10 µM is -6.6%.
Then `CCc1ccc(C(=O)N2CCN(c3nc(C)cc(OC)n3)CC2)o1`, with -18.7%; and `Cc1c(O)cccc1C(=O)N1CCCC2(C1)C(=O)N(C)c1ccccc12` (centres undefined), with 4.34%.
In the case of `O=C(NC1CC1)[C@@H]1C[C@@H]2CCN(Cc3ccoc3)C[C@@H]2O1`, the cytotoxicity at 10 µM was -103%.
As to `O=C(CCOc1cccc(Cl)c1)N1CCN(c2cnccn2)CC1`, the cytotoxicity at 10 µM is -0.284%.
For the compound `CCc1noc(C)c1C(=O)NCc1c(C)nn(CCOC)c1C`, the cytotoxicity at 10 µM is -9.35%.
`Cn1c(CCC(=O)N2CCCC3(CNC(=O)O3)C2)nc2cccnc21` (centres undefined): the cytotoxicity at 10 µM came out at 2.3%.
As for `Cc1nc2c(c(NC3CCN(Cc4ccccc4)CC3)n1)CCNCC2`, the cytotoxicity at 10 µM is -6.74%.
As for `Cc1nc(C)c(CC(=O)N2CCN(CC(C)C)CC2)c(=O)[nH]1`, the cytotoxicity at 10 µM was -12.3%.
`CCN1CCCc2cc(CN3CCc4c(nc(C)[nH]c4=O)C3)ccc21`: the cytotoxicity at 10 µM is -1.02%.
Take `CNC(=O)N1CC[C@H]2N(C)CC[C@@]2(C(=O)Nc2ccccc2)CC1`: the cytotoxicity at 10 µM was -17.2%.
Turning to `CC(C)(C)C(=O)N1CCN(C(=O)Nc2cnn(CC(F)F)c2)CC1`, the cytotoxicity at 10 µM stood at 9.62%.
With `N#CC1(C(=O)N2CCCN(Cc3cscn3)CC2)CCCCC1`, the cytotoxicity at 10 µM was -2.54%.
In the case of `COc1ccc(-n2ccc(CNCc3cccc(OC)c3)n2)cc1`, the cytotoxicity at 10 µM was 3.12%.
Take `CCOC1CCCN(C(=O)c2nn(-c3ccccc3F)cc2O)C1` (centres undefined): the cytotoxicity at 10 µM is -4.62%.
Turning to `CC(C)OCCCNC(=O)[C@@]12CNC[C@@H]1CN(S(C)(=O)=O)C2`, the cytotoxicity at 10 µM was 6.99%.
On to `Cc1cc(CN2C[C@H]3CCC[C@@]3(COCC3CCOCC3)C2)no1`, for which the cytotoxicity at 10 µM was determined as 0.073%.
As to `CS(=O)(=O)NCc1cccc(COC2CCCCC2)c1`, the cytotoxicity at 10 µM amounted to 3.12%.
Regarding `Cn1ccc(C(=O)N2CCOC(c3ccc(C(N)=O)cn3)C2)n1` (centres undefined), the cytotoxicity at 10 µM is -20%.
In the case of `Cc1nc2ccccc2c(=O)n1CCC(=O)N1CCCC1`, the cytotoxicity at 10 µM was -10%.
On to `CC(=O)N1CCN(c2cc(N(C)C)cnn2)CC1`, for which the cytotoxicity at 10 µM worked out at 1.37%.
With `COCCC(=O)N1C[C@@H](O)[C@H](N2CCN(c3ccccc3)CC2)C1`, the cytotoxicity at 10 µM was determined as 0.046%.
`COC[C@@H]1CCC[C@]12CN(Cc1cccc(C)n1)CCO2`: the cytotoxicity at 10 µM is 5.53%.
As for `COc1ccc(C[C@H]2CN(C(=O)c3ccncc3)CC[C@@H]2OC)cc1`, the cytotoxicity at 10 µM turned out to be 5.75%.
On to `Cc1noc(C)c1S(=O)(=O)N1CCC(n2cccn2)CC1`, for which the cytotoxicity at 10 µM is 2.63%.
For `CC1CCN(C(=O)[C@H]2C[C@@H]3CCN(CC4CCOCC4)C[C@@H]3O2)CC1`, the cytotoxicity at 10 µM stood at 9.85%.
For `Cc1ccccc1CN(Cc1ccccn1)C(=O)CNS(C)(=O)=O`, the cytotoxicity at 10 µM is 1.48%.
As to `COc1ccccc1OCC(=O)n1ncc(C#N)c1N`, the cytotoxicity at 10 µM is -20%.
Regarding `CCn1ccc(-c2cc(C(=O)O)n3ncc(Br)c3n2)n1`, the cytotoxicity at 10 µM is -4.81%.
Turning to `Cc1cnc(C(=O)N2C[C@@H]3[C@@H](C2)OCC(=O)N3CC2CCCC2)cn1`, the cytotoxicity at 10 µM is -3.78%.
Turning to `CC(C)CN1C[C@H]2N(c3ncccn3)CCC[C@@]2(C(=O)NCC2CC2)C1`, the cytotoxicity at 10 µM is -94.6%.
In the case of `O=C(Cc1ccccc1)NCc1ncc(-c2ccccc2C(=O)O)cn1`, the cytotoxicity at 10 µM is -1.89%.
Turning to `NC(=O)Cn1ccc(NC(=O)C2(c3ccc(F)cc3)CC2)n1`, the cytotoxicity at 10 µM was -2.82%.
Consider `CN(Cc1cnn(C)c1)C(=O)c1cc2ccccc2c(=O)[nH]1`, for which the cytotoxicity at 10 µM was -5.64%.
For `O=C(Nc1cccnc1)[C@H]1CN(Cc2nccs2)C[C@H]2OCC[C@@H]12`, the cytotoxicity at 10 µM turned out to be 2.88%.
On to `OC(CNCCn1cccn1)c1ccc(F)c(F)c1` (centres undefined), for which the cytotoxicity at 10 µM was determined as 2.05%.
As for `CC(C)c1cc(C(=O)N(c2ccc(F)cn2)C2CCOCC2)on1`, the cytotoxicity at 10 µM was -9.01%.
Then `Cc1ccc(C(=O)NC2CCCN(S(C)(=O)=O)C2)c(=O)[nH]1` (centres undefined), with 10.6%; and `CCCc1ncc(CN(C)C2CCCN(CCc3ccccc3)C2)cn1` (centres undefined), with 0.301%.
As to `Cc1cn2c(n1)CCC(NS(=O)(=O)c1cc(C)sc1C)C2` (centres undefined), the cytotoxicity at 10 µM amounted to 2.74%.
For `CCC1C(=O)NCCN1c1nccc(C)n1` (centres undefined), the cytotoxicity at 10 µM was found to be 0.889%.
Then `CCc1ocnc1C(=O)N1CCC2(CCCN(CC(C)(C)C)C2=O)C1` (centres undefined), with 7.79%; and `COCCN(C)C(=O)Nc1ccn(-c2cccc(C(F)(F)F)c2)n1`, with -2.16%; and `Cc1nc(NC(=O)NC2CC(=O)N(C)C2)nn1C` (centres undefined), with -12.2%.
The value for `CNC(=O)C(C)CNC(=O)c1coc(COc2cccc(F)c2F)n1` (centres undefined) was 5.21%; that for `O=C(c1cccc2c1OCO2)N1CCCCC1Cn1cccn1` (centres undefined) was -1.25%; that for `CCc1cc(CNC(=O)C2CCC(=O)N(Cc3ccccc3F)C2)on1` (centres undefined) was 1.48%.
With `CCSc1cccc(NCc2cccnc2)c1`, the cytotoxicity at 10 µM was 0.14%.
Take `OCc1ccc(Cl)c(NCc2cccnc2)c1`: the cytotoxicity at 10 µM was found to be 3.12%.
For the compound `COc1ccc(C(=O)NCCc2nnc3ccccn23)c(OC)c1`, the cytotoxicity at 10 µM is 9.6%.
For the compound `Cc1ccc2c(C)c(C(=O)NCc3csc(N)n3)oc2c1`, the cytotoxicity at 10 µM is -2.83%.
On to `Cn1cnc2c(N3CCOCC3)nc(C3CCNCC3)cc21`, for which the cytotoxicity at 10 µM was found to be 2.98%.
Then `CCN1CCC(CC(=O)NCC(O)c2ccc3ccccc3c2)CC1` (centres undefined), with -5.26%.
As for `Cn1nccc1-c1cccc(CC2CCN(S(C)(=O)=O)C2)n1` (centres undefined), the cytotoxicity at 10 µM is 4.54%.
On to `CCc1nc(CN2CCCC(NCc3ccc(C(N)=O)cc3)C2)no1` (centres undefined), for which the cytotoxicity at 10 µM is -12.3%.
Then `COCCc1noc(-c2ccc(=O)[nH]c2)n1`, with -3.61%; and `Cc1nn(C)c(C)c1C1CCCN1C(=O)c1cc(C(N)=O)cs1` (centres undefined), with -2.53%.
Turning to `Cc1nccn1CC(=O)N1CC(Cc2nccc3ccn(C)c23)C1`, the cytotoxicity at 10 µM was -23.4%.
With `O=C(CN1CCOC(CNc2cccnn2)C1)NCc1cccs1` (centres undefined), the cytotoxicity at 10 µM is -14%.
Turning to `COCc1noc(C2(c3ccc(F)cc3)CCOCC2)n1`, the cytotoxicity at 10 µM was -25.3%.
Then `CC1=C[C@@H](CN2CCOCC2)[C@H](C(C)C)C[C@H]1Cc1nnc(C)o1`, with -5.07%; and `CC(=O)N1CCCN(C(=O)NCc2ccc(-c3ccn[nH]3)cc2)CC1`, with 0.322%; and `c1cnc(N2CCOCC3(CN(Cc4cc[nH]n4)CCO3)C2)nc1` (centres undefined), with 10%.
In the case of `CCOc1cc([C@H]2N[C@@H](c3nc(C)cs3)Cc3ccsc32)ccc1OC`, the cytotoxicity at 10 µM worked out at 24.3%.
Then `O=C(C1CCC1)N1C[C@H]2CC[C@@H](C1)N(S(=O)(=O)c1cccnc1)C2`, with -3.65%; and `C1CCN(CCO[C@@H]2CC[C@H]3[C@H]2OCCN3CC2CCOCC2)C1`, with 2.98%.
In the case of `COC(=O)c1cccn1C1CCN(S(=O)(=O)c2ccccc2)CC1`, the cytotoxicity at 10 µM was -11.1%.
On to `CCOCCNC(=O)c1cc(COc2cncc(Cl)c2)on1`, for which the cytotoxicity at 10 µM came to 7.62%.
As to `Cc1ccsc1-c1cccc(-c2ccn(CC3CCNC3)n2)c1` (centres undefined), the cytotoxicity at 10 µM is -0.288%.
The value for `CS(=O)(=O)NCCC1CCCN(Cc2ccccc2F)C1` (centres undefined) was -1.25%.
With `Nc1nc(C2CCN(C(=O)c3cscn3)CC2)cs1`, the cytotoxicity at 10 µM turned out to be 3.32%.
As for `COCC1CN(Cc2ccc(OC)cc2)Cc2nn(C)cc21` (centres undefined), the cytotoxicity at 10 µM was found to be 0.976%.
On to `Cc1ccc(C(CNCc2cccn2C)N2CCOCC2)s1` (centres undefined), for which the cytotoxicity at 10 µM was determined as 14.9%.
Then `CNC(=O)CN1CCN(C(=O)c2ccn(C)c(=O)c2)CC1`, with -16%; and `O=C(c1cc2ccccc2c(=O)[nH]1)N1CCN(CCO)CC1`, with 4.96%.
Turning to `CN(c1ncccc1CNS(=O)(=O)N1CCOCC1)C1CCCCC1`, the cytotoxicity at 10 µM was found to be 6.39%.
`Cc1cc(C2CCCN2CCCS(=O)(=O)c2ccccc2)no1` (centres undefined): the cytotoxicity at 10 µM is -8.83%.
Regarding `CCc1ccccc1OC1CN(C(=O)CN(C)Cc2ccncc2)C1`, the cytotoxicity at 10 µM was -4.55%.
The value for `Cc1nc(-c2ccccc2)n(CC(=O)NC(C)(C)C)n1` was -16%; that for `CO[C@H]1CCN(Cc2cccs2)[C@@H]2CN(Cc3ccncc3)C[C@H]12` was 2.31%.
Regarding `Fc1cccc2[nH]c(CN3CCc4cncnc4C3)nc12`, the cytotoxicity at 10 µM is -1.03%.
